In this assay the target is Sodium-dependent serotonin transporter (Rattus norvegicus, UniProt P31652). Kind of assay: Inhibition of SERT-mediated serotonin uptake in rat synaptosomes. An outline of the steps:
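Synaptosomes prepared from rat brain homogenate. Each compound was run in both the release assay and the uptake-inhibition assay to classify it as a releasing substrate or an uptake inhibitor. Dose-response curves were then completed only for the assigned activity. Values are means ± SD from N = 3 experiments, each performed in triplicate.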

Structures are written as SMILES.

Chain of Sodium-dependent serotonin transporter (P31652 whole entry): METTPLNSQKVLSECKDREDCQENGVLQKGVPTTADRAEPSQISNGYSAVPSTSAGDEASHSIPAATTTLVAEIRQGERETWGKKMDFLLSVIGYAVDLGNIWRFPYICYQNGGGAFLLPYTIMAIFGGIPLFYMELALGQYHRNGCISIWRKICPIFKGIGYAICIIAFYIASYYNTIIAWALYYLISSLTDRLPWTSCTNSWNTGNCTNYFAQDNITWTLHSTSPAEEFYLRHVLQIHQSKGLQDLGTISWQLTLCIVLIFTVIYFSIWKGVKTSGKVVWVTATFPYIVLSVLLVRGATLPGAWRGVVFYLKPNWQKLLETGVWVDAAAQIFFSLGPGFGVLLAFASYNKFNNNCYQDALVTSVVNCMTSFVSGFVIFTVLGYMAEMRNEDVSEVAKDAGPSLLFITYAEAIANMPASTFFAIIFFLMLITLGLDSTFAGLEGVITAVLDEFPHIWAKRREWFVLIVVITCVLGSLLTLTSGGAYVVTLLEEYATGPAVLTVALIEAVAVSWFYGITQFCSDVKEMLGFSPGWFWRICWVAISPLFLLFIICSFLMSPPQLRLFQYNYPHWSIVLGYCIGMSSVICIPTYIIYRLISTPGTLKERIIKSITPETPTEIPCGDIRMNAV

Consider `CC(NC1CC1)C(=O)c1cccc(Cl)c1` (stereo unspecified) [2-(N-Cyclopropylamino)-3-chloropropiophenone], for which the IC50 stood at 3.18 µM.

The IC50 is the midpoint of a concentration-inhibition curve. Lower therefore signals higher potency.

These data come from BindingDB's records for doi:10.1021/ml500113s (Rti International, 2014).
